M1 ag: human M1 muscarinic receptor agonism | CHO-K1 hM1, Fluo-8 calcium fluorescence, agonist mode; 0% DMSO, 100% acetylcholine EC100 | P11229 | 360,000 tested, 0.33% active | activation, % at 3 µM;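 active = activation above the run's mean compound activation plus 3 SD, cut at about 16% in these data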;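 also: peak over basal fluorescence ratio within a 140 s kinetic read after compound addition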
M1 antag: human CHRM1 antagonism; P11229; CHO-K1 hM1, Fluo-8 calcium fluorescence, ACh EC80 antagonist; inhibition, % at 3 µM; 360,000 tested, 1.3% active; AID 588852;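 active = percent inhibition above its own plate's cutoff, namely the mean of that plate's compound wells plus 3 SD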;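 also: peak over basal fluorescence ratio during 140 s after agonist addition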
M5 antag: blocks acetylcholine activation of human M5 receptor; AID 624040; inhibition, % at 3 µM; 360,000 tested, 0.59% active; CHO-hM5 cells, Fluo-8 calcium fluorescence, ACh EC80;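 active = inhibition above a per-plate cutoff, the mean of that plate's test compounds plus 3 SD, cut at about 27% in these data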
Target sequence (P08912 whole entry, looked up): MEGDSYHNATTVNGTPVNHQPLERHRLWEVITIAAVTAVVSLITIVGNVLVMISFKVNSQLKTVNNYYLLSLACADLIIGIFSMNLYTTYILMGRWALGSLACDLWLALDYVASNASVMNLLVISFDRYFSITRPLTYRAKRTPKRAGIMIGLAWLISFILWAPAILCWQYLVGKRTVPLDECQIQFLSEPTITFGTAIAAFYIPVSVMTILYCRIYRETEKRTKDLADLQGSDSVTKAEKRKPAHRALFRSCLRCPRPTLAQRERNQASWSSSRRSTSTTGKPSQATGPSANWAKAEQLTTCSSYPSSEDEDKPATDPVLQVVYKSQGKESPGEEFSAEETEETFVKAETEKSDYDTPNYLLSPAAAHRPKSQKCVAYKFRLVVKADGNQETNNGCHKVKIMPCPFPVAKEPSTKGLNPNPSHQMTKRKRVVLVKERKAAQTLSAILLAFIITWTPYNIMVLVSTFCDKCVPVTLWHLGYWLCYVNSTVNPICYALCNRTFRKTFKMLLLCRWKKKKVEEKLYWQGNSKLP
CHRM5 agonist: agonists of human muscarinic M5 receptor (CHRM5); P08912; CHO-K1 hM5 cells, Fluo-8 calcium fluorescence; 0% DMSO wells, 100% maximal acetylcholine response; activation, % at 3 µM; 360,000 tested, 0.19% active; AID 624037;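 active = activation above the run's mean over test compounds plus 3 SD, cut at about 23% in these data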;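 also: signal is peak over basal fluorescence ratio across the kinetic read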
M1 PAM: positive allosteric modulators of human M1 muscarinic receptor | P11229 | CHO-K1 hM1, Fluo-8 calcium fluorescence, ACh EC20; 0% = ACh EC20, 100% = maximal ACh | activation, % at 3 µM | 360,000 tested, 0.088% active; in the data active = activation above about 19%, passing the limit was not always enough
CHRM5 PAM: positive allosteric modulators of human muscarinic M5 receptor; P08912; CHO-K1 hM5, Fluo-8 calcium, ACh EC20 PAM; 0% = ACh EC20, 100% = ACh EC100; activation, % at 3 µM; 360,000 tested, 0.3% active; AID 624038;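 active = activation above the run cutoff, the mean activation of all test compounds plus 3 SD, cut at about 18% in these data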
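System: CHO-K1 cell line with stable human muscarinic M5 receptor expression | Also added: EC20 acetylcholine as agonist stimulus | Compound: One concentration, 3 µM final (nominal) | Timing: Fluo-8 loading 80 min at 37 °C plus 30 min room temperature | Measured by: Fluo-8 calcium dye fluorescence, kinetic read | Read-out basis: % activation, ACh-normalized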
Each line names hits and unclear results; the compound was inactive in the other large screens; ! = repeats disagree. Rows were chosen to be rich in hits. Some 2.1% of all compounds tested hit in one or more screens of this group.

Cc1cccc(N2CC(O)(c3cccs3)[N+]3=C2CCCC3)c1C (configuration not stated)	M1 antag 37
O=C(Cn1ncc2c3ccccc3n(Cc3ccc(F)cc3)c2c1=O)N1CCN(c2ncccn2)CC1	none
COc1nccnc1NS(=O)(=O)c1ccc(NC(=O)c2ccc(F)cc2)cc1	M1 PAM 29
COC(=O)c1sc2ncn(CC(=O)N(C)C3CCCCC3)c(=O)c2c1C	none
Cc1ccc(NS(=O)(=O)c2ccc(C(=O)N3CCC3)cc2)cc1	none
O=C(COc1ccc([N+](=O)[O-])cc1)NNC(=O)Nc1cccc(F)c1	M5 antag 29
COc1cccc(CNC(=O)CCC2CCCN(C(=O)CCc3c(C)noc3C)C2)c1 (configuration not stated)	none
Cc1ccc(C2=NS(=O)(=O)N(C)C(C(=O)Nc3ccc(F)cc3F)=C2)cc1	M1 antag 34.2
O=C(N/N=C/c1ccc(O)cc1O)c1ccc(CN2C(=O)c3cccc4cccc2c34)cc1	M1 ag 16
C(#Cc1ccccc1)C[N+]1(CC#Cc2cccc3ccccc23)CCCC1	M5 antag 29.3
C=CCSc1nc2sc(C)c(C)c2c(=O)[nH]1	M1 antag 39.1
Cc1nc(SCC(=O)N2CCOCC2)c2c(=O)n(C)c(=O)n(CC(C)C)c2n1	none
CCC(=O)N1CCc2cc(S(=O)(=O)NCCN3CCCCC3CC)ccc21 (configuration not stated)	CHRM5 PAM 23.6
Cc1ccc(C(=O)COC(=O)CSc2cccc3cccnc23)c(C)c1	none
OCCN1CCN(CC/C=C2/c3ccccc3Sc3ccc(Cl)cc32)CC1	none
CS(=O)(=O)c1sc(C#N)c2c1C(=O)CC(c1ccccc1)C2 (configuration not stated)	M5 antag 31.1
CCOC(=O)N1CCC(N2CCN(S(=O)(=O)c3ccc(Cl)cc3)CC2)CC1	M1 ag 39
CC(C)NC(=O)N1CC(c2ccccc2)C(c2ccc(Cl)cc2)=N1 (configuration not stated)	M1 antag 35
CCC(C(=O)NCc1cccnc1)c1ccccc1 (configuration not stated)	none
CCCCCCCNC(=O)C1(CC2CC(c3ccccc3)=NO2)CCNCC1 (configuration not stated)	none
O=C(CSc1nc2ccccc2o1)N1c2ccccc2Sc2ccc(C(F)(F)F)cc21	none
COc1cc2[nH]c(=O)n(CCCC(=O)N3CC=C(c4ccccc4)CC3)c(=O)c2cc1OC	M1 antag 32
CN1CCC(=O)N([C@H](CSc2ccc(Br)cc2)c2ccccc2)CC1	M1 antag 55
CCCc1nn(-c2cc(Cl)ccc2OC)c2c1C(=O)CC(C)(C)C2	none
COc1ccc(S(=O)(=O)N2CCCOC2CNC(=O)C(=O)NC2CCCC2)cc1 (configuration not stated)	CHRM5 PAM 30
CC(=O)c1ccc(OCC(=O)Nc2cccc(S(=O)(=O)N3CCCC3)c2)cc1	M1 antag 31
CN(C)CCCNc1nc(N)c([N+](=O)[O-])c(NCc2ccccc2)n1	M1 antag 51.8
Cc1c(NC(=O)CSc2ncn[nH]2)c(=O)n(-c2ccccc2)n1C	none
CC(Sc1nn(-c2ccccc2)c(=S)s1)C(=O)NCC1CCCO1 (configuration not stated)	none
Cc1ccnc(Nc2nc(-c3ccccc3)cs2)c1	CHRM5 PAM 22
CC(C)(C)c1cc(NC(=O)Nc2ccc(Br)cc2Cl)no1	M1 antag 28.3
CCCCNC(=O)c1ccc(SCC(=O)N(CC)CC)c([N+](=O)[O-])c1	CHRM5 PAM 19
O=c1c2ccccc2nc2n1CCN2Cc1ccc(Cl)cc1	M5 antag 29
CCOC(=O)c1cc(-c2ccc3c(c2)OCO3)nc2onc(C)c12	none
COc1ccccc1NC(=O)COC(=O)C1=NN(c2ccccc2)C(=O)CC1	CHRM5 PAM 19
Cc1ccc(CS(=O)Cc2ccc(C(=O)NCC(C)c3ccccc3)o2)cc1 (configuration not stated)	none
Nc1nc(N2CCN(c3ccccn3)CC2)nc2ccccc12	M1 antag 36.5
O=C(NC(NC(=S)Nc1ccccc1)C(Cl)(Cl)Cl)c1cccc(Cl)c1 (configuration not stated)	M1 antag 30, M5 antag 44
Cc1ncc(CO)n1Cc1ccc(Cl)cc1	none
CC(C)c1cc(C(=O)Nc2cc(Br)ccc2O)no1	M5 antag 33.9
CCC(C(=O)OCC(=O)Nc1cc(Cl)ccc1Cl)c1ccccc1 (configuration not stated)	none
O=S(=O)(c1cc(F)ccc1F)N1CCN(c2ncnc3ccccc23)CC1	M1 antag 31
C=CCNC(=O)c1cccc(Br)c1	none
CCOc1ccc(-n2nnc3c(=O)n(CC(=O)N4CCCc5ccccc54)cnc32)cc1	M1 antag 74
C=CCNc1sc(C(=O)c2ccccc2)c(N)c1-c1nc2ccccc2s1	CHRM5 PAM 20
Cc1cc(C)cc(NC(=O)CSc2nc3[nH]ncc3c(=O)[nH]2)c1	CHRM5 PAM 21.8
O=C(N/N=C/c1ccc(OCc2ccccc2)cc1)c1ccncc1	none
COc1cc(/C=C2\CC/C(=C\c3ccc(OCCO)c(OC)c3)C2=O)ccc1OCCO	M1 ag 32, CHRM5 agonist 55
Cc1cccn2c(=O)c(C=O)c(N3CCCCC3)nc12	CHRM5 PAM 20
CCN1/C(=C/c2ccc3cc(C)ccc3[n+]2CC)Sc2ccccc21	M1 ag 47, M1 antag 66, M5 antag 60, CHRM5 agonist 24
Cn1ccc(C(=O)N/N=C/c2c[nH]c3ccccc23)n1	CHRM5 PAM 27.8
CN(C)S(=O)(=O)N1CCN(C(=O)N2CCCCCC2)CC1	none
CNc1snc(C)c1C(=O)OCC(=O)c1ccc(OC)c(F)c1	M1 antag 40.4
COC(=O)c1cc(NC(=O)Nc2cccc(Cl)c2)ccc1Cl	M1 antag 32, M5 antag 32
Cc1cc(N2CCCC2)ccc1/C=C1\NC(=S)N(C)C1=O	M1 ag 23, CHRM5 agonist 42
